Source: ChEMBL document CHEMBL2384986, “Re-evolution of the 2-phenylquinolines: ligand-based design, synthesis, and biological evaluation of a potent new class of Staphylococcus aureus NorA efflux pump inhibitors to combat antimicrobial resistance” (J Med Chem, 2013)
The source made the active and inactive calls. The calls are words filed in the database; no cut-off is given here.

How the values were obtained:
[1] = test system: Staphylococcus aureus; test: Antibacterial activity against norA-deficient Staphylococcus aureus K1902 assessed as growth inhibition by microdilution method; assay type: functional
Procedure, shortened: (§1)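 Broth microdilution MIC determination following CLSI guidelines. Strains: wild-type ATCC 25923 and SA-K1902 (norA−). Intrinsic activity was tested up to a top concentration of 100 μg/mL.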

[2] = test system: Staphylococcus aureus; test: Reduction of ciprofloxacin MIC in norA-deficient Staphylococcus aureus K1902 at 0.78 to 100 ug/mL; assay type: functional, organism-based
Procedure, shortened: (§2)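 Ciprofloxacin MIC determined by CLSI broth microdilution, alone and combined with scalar dilutions of freshly prepared test compound; checkerboard combination format. Strains: ATCC 25923 (wild type), SA-1199 (norA wt), SA-1199B (norA overexpressing, GrlA A116E), SA-K2378 (norA on multicopy pCU1) and SA-K1902 (norA-deleted).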

[3] = molecular target: T1, Quinolone resistance protein NorA (Staphylococcus aureus) (UniProt P0A0J7); test: Inhibition of NorA in Staphylococcus aureus 1199B harboring grlA A116E mutant assessed as inhibition of ethidium bromide efflux at 50 uM measured for 5 mins by fluorometric analysis relative to control
T1 sequence (whole entry): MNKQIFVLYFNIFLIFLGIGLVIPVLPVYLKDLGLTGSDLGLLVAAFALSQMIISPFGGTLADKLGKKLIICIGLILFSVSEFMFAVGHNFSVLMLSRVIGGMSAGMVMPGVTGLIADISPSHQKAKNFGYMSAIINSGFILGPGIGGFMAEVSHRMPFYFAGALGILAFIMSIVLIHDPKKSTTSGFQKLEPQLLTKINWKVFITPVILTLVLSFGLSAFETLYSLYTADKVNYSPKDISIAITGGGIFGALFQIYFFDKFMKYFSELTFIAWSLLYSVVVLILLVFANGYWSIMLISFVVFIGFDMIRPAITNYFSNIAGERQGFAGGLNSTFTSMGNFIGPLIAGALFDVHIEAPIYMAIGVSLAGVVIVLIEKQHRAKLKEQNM
Procedure, shortened: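 EtBr loss from SA-1199B (norA overexpressing, GrlA A116E) measured fluorometrically with inhibitor at 50 μM, compared with no-inhibitor control. Read-out is mean total efflux over a 5 min time course, expressed as percent reduction in efflux. Usually run in duplicate.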

[4] = test system: Staphylococcus aureus; test: Antibacterial activity against Staphylococcus aureus 1199 harboring wild type norA assessed as growth inhibition by microdilution method
[5] = test system: Staphylococcus aureus; test: Antibacterial activity against Staphylococcus aureus K2378 overexpressing norA assessed as growth inhibition by microdilution method; assay type: functional
Procedure, shortened: (§3)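 Broth microdilution MIC per CLSI guidelines for intrinsic antistaphylococcal activity; highest concentration tested 100 μg/mL. SA-1199 is the norA wild-type parent, SA-1199B overexpresses norA and carries GrlA A116E, and SA-K2378 overexpresses norA from multicopy plasmid pCU1 in the norA-deleted SA-K1902 background.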

[6] = molecular target: T1, Quinolone resistance protein NorA (Staphylococcus aureus); test: Inhibition of NorA in Staphylococcus aureus K2378 assessed as reduction of ciprofloxacin MIC at 0.78 to 100 ug/mL relative to control; procedure, shortened: as §2
[7] = molecular target: T1, Quinolone resistance protein NorA (Staphylococcus aureus); test: Inhibition of wild type NorA in Staphylococcus aureus 1199 assessed as reduction of ciprofloxacin MIC at 0.78 to 100 ug/mL; procedure, shortened: as §2
[8] = test system: Staphylococcus aureus; test: Reduction of ethidium bromide MIC in mepA-deficient Staphylococcus aureus K2885 at 0.78 to 100 ug/mL; assay type: functional, organism-based
Procedure, shortened: (§4)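 The strains are norA-deleted S. aureus carrying pALC2073-mepA (K2886) or the empty pALC2073 vector (K2885). Cloned genes are under a xyl/tetO promoter, induced by 0.05 μg/mL tetracycline, which was present in all experiments with these strains. EtBr MICs were determined by CLSI microdilution, with and without test compound.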

[9] = molecular target: Quinolone resistance protein NorA (Staphylococcus aureus, UniProt P0A0J7); test: Inhibition of NorA in Staphylococcus aureus 1199B harboring grlA A116E mutant assessed as inhibition of ethidium bromide efflux measured for 5 mins by fluorometric analysis
Procedure, shortened: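 Fluorometric EtBr efflux assay in SA-1199B (norA overexpressing, GrlA A116E) over a 5 min time course, compared with no-inhibitor control. Increasing inhibitor concentrations were tested, and IC50 was read by inspection of the dose-response plots. Usually run in duplicate.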

[10] = test system: Staphylococcus aureus; test: Inhibition of MepA in Staphylococcus aureus K2886 assessed as reduction of ethidium bromide MIC at 0.78 to 100 ug/mL; procedure, shortened: as §4
[11] = molecular target: T1, Quinolone resistance protein NorA (Staphylococcus aureus); test: Inhibition of NorA in Staphylococcus aureus ATCC 25923 assessed as reduction of ciprofloxacin MIC at 0.78 to 100 ug/mL; procedure, shortened: as §2
[12] = test system: Staphylococcus aureus; test: Antibacterial activity against wild type Staphylococcus aureus ATCC 25923 assessed as growth inhibition by microdilution method; assay type: functional; procedure, shortened: as §1
[13] = test system: Staphylococcus aureus; test: Antibacterial activity against Staphylococcus aureus 1199B overexpressing NorA and grlA A116E mutant assessed as growth inhibition by microdilution method; assay type: functional; procedure, shortened: as §3

Compound: CCCOc1ccc(-c2cc(OCCN3CCN(Cc4ccccc4)CC3)c3ccccc3n2)cc1
- MIC [1]: > 100 µg/mL
- Activity [2]: inactive
- inhibition [3]: 81.2%
- MIC [4]: > 100 µg/mL
- MIC [5]: > 100 µg/mL
- fold change (FC) [6]: 4
- inhibition [7]: inactive
- Activity [8]: inactive
- IC50 [9]: 3.8 µM
- inhibition [10]: Active
- inhibition [11]: inactive
- MIC [12]: > 100 µg/mL
- MIC [13]: > 200 µM

Compound: CCCOc1ccc(-c2cc(OCCN3CCC4(CC3)OCCO4)c3ccccc3n2)cc1
- Activity [2]: inactive
- inhibition [3]: 80.4%
- MIC [4]: > 100 µg/mL
- fold change (FC) [6]: 4
- inhibition [7]: inactive
- IC50 [9]: 8.5 µM
- inhibition [11]: inactive
- MIC [13]: > 200 µM

Compound: CCCOc1ccc(-c2cc(OCCN)c3ccccc3n2)cc1
- inhibition [3]: 96.1%
- IC50 [9]: 9.3 µM
- MIC [13]: > 310 µM

Compound: CCCOc1ccc(-c2cc(OC3CN4CCC3CC4)c3ccccc3n2)cc1 (centres undefined)
- inhibition [3]: 91.3%
- IC50 [9]: 14.8 µM
- MIC [13]: > 200 µM

Compound: CCCCN(CCCC)CCOc1cc(-c2ccc(OCCC)cc2)nc2ccccc12
- inhibition [3]: 88.6%
- IC50 [9]: 9.2 µM
- MIC [13]: > 200 µM

Compound: CCCOc1ccc(-c2cc(OCCN(C)C)c3ccccc3n2)cc1
- inhibition [3]: 92%
- IC50 [9]: 9.9 µM
- MIC [13]: > 249 µM

Compound: CCCOc1ccc(-c2cc(OCCN3CCCC3)c3ccccc3n2)cc1
- inhibition [3]: 94.2%
- IC50 [9]: 9.3 µM
- MIC [13]: > 200 µM

Compound: CCCOc1ccc(-c2cc(OC(C)CN(C)C)c3ccccc3n2)cc1 (racemic)
- inhibition [3]: 86.2%
- IC50 [9]: 13.3 µM
- MIC [13]: > 200 µM

Compound: CCCOc1ccc(-c2cc(OC3CCCN(C)C3)c3ccccc3n2)cc1 (centres undefined)
- Activity [2]: inactive
- inhibition [3]: 88.2%
- MIC [4]: > 100 µg/mL
- fold change (FC) [6]: 4
- inhibition [7]: inactive
- IC50 [9]: 8 µM
- inhibition [11]: inactive
- MIC [13]: > 200 µM

Compound: CCCOc1ccc(-c2cc(OCCN3CCc4cc(OC)c(OC)cc4C3)c3ccccc3n2)cc1
- inhibition [3]: 79.6%

Compound: Fc1ccc([C@H]2CCNC[C@@H]2COc2ccc3c(c2)OCO3)cc1
- inhibition [3]: 85%

Compound: CCCOc1ccc(-c2cc(OCC(C)N(C)C)c3ccccc3n2)cc1.Cl (centres undefined)
- Activity [2]: inactive
- inhibition [3]: 90.4%
- MIC [4]: > 100 µg/mL
- fold change (FC) [6]: 4
- inhibition [7]: inactive
- IC50 [9]: 7.5 µM
- inhibition [11]: inactive
- MIC [13]: > 200 µM

Compound: CCCOc1ccc(-c2cc(OCCCN(C)C)c3ccccc3n2)cc1.Cl
- MIC [1]: 25 µg/mL
- Activity [2]: inactive
- inhibition [3]: 90.6%
- MIC [4]: > 100 µg/mL
- MIC [5]: 25 µg/mL
- fold change (FC) [6]: 4
- inhibition [7]: inactive
- Activity [8]: inactive
- IC50 [9]: 3.9 µM
- inhibition [10]: Active
- inhibition [11]: inactive
- MIC [12]: > 100 µg/mL
- MIC [13]: > 200 µM

Compound: CCCOc1ccc(-c2cc(OCCN3CCSCC3)c3ccccc3n2)cc1
- inhibition [3]: 57.7%

Compound: CCCOc1ccc(-c2cc(OCCN3CCN(C)CC3)c3ccccc3n2)cc1
- inhibition [3]: 91%
- IC50 [9]: 9.7 µM
- MIC [13]: > 200 µM

Compound: O=C(O)c1cn(C2CC2)c2cc(N3CCNCC3)c(F)cc2c1=O [CIPROFLOXACIN]
- MIC [1]: 0.63 µg/mL
- MIC [4]: 0.63 µg/mL
- MIC [5]: 2.5 µg/mL
- MIC [12]: 0.31 µg/mL

Compound: CCCOc1ccc(-c2cc(OCCN(CC)Cc3ccccc3)c3ccccc3n2)cc1
- inhibition [3]: 72.5%
- MIC [13]: > 200 µM

Compound: CCCOc1ccc(-c2cc(OCCN3CCOCC3)c3ccccc3n2)cc1
- inhibition [3]: 86.9%
- IC50 [9]: 10.7 µM
- MIC [13]: > 200 µM

Compound: CCCOc1ccc(-c2cc(OCCN(Cc3ccccc3)Cc3ccccc3)c3ccccc3n2)cc1
- inhibition [3]: 0%

Compound: CCCOc1ccc(-c2cc(OCCC(C)C)c3ccccc3n2)cc1
- inhibition [3]: 33.2%

Compound: CCCOc1ccc(-c2cc(OCCN3CCC(=O)CC3)c3ccccc3n2)cc1
- inhibition [3]: 71.7%
- MIC [13]: > 200 µM

Compound: CCCOc1ccc(-c2cc(OCCN(C(C)C)C(C)C)c3ccccc3n2)cc1
- MIC [1]: 100 µg/mL
- Activity [2]: inactive
- inhibition [3]: 88.2%
- MIC [4]: > 100 µg/mL
- MIC [5]: > 100 µg/mL
- fold change (FC) [6]: 4
- inhibition [7]: inactive
- Activity [8]: inactive
- IC50 [9]: 8.3 µM
- inhibition [10]: Active
- inhibition [11]: inactive
- MIC [12]: > 100 µg/mL
- MIC [13]: > 200 µM

Compound: CCCOc1ccc(-c2cc(OCCN(CC)CC)c3ccccc3n2)cc1
- MIC [1]: 50 µg/mL
- Activity [2]: inactive
- MIC [4]: > 100 µg/mL
- MIC [5]: 50 µg/mL
- fold change (FC) [6]: 4
- inhibition [7]: inactive
- IC50 [9]: 8.9 µM
- inhibition [11]: inactive
- MIC [12]: 100 µg/mL
- MIC [13]: > 200 µM

Compound: CCCOc1ccc(-c2cc(OCCn3cccc3)c3ccccc3n2)cc1
- inhibition [3]: 4.1%

Compound: CCCOc1ccc(-c2cc(OCc3ccccn3)c3ccccc3n2)cc1
- inhibition [3]: 19.6%

Compound: COC(=O)[C@H]1[C@H]2C[C@@H]3c4[nH]c5cc(OC)ccc5c4CCN3C[C@H]2C[C@@H](OC(=O)c2cc(OC)c(OC)c(OC)c2)[C@@H]1OC [RESERPINE]
- MIC [1]: > 100 µg/mL
- Activity [2]: inactive
- MIC [4]: > 100 µg/mL
- MIC [5]: > 100 µg/mL
- fold change (FC) [6]: 4
- inhibition [7]: inactive
- IC50 [9]: 9.2 µM
- inhibition [11]: inactive
- MIC [12]: > 100 µg/mL
- MIC [13]: > 150 µM

Compound: CCCOc1ccc(-c2cc(OCCN3C(=O)c4ccccc4C3=O)c3ccccc3n2)cc1
- inhibition [3]: 8.3%

Compound: CCCOc1ccc(-c2cc(OCCN3CCc4ccccc4C3)c3ccccc3n2)cc1
- inhibition [3]: 67.9%
